The kinetic solubility is solubility judged after dilution from a stock solution rather than from solid. The pIC50 is the IC50 on a negative log10 scale, so that one unit is a factor of ten. Broadly, the inhibition is the percentage by which the read-out fell short of the control. Broadly, the Cmax is the highest concentration seen after dosing.

pIC50: −log10 of the molar value. Converted amounts (≈) assume the structure as drawn.

Series [1] is described as follows: Metabolic stability in rat liver microsomes after 30 mins. Type of series: ADME, Microsome. The following applies: read-out: Stability. The procedure, abridged:
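Compounds incubated in triplicate with pooled rat liver microsomes plus NADPH at 37 °C for 30 min. Reported as percent remaining.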
On the technique in general: Liver microsomes are a subcellular fraction often used to study metabolism.

A short description of series [2]: Metabolic stability in rat plasma after 30 mins. It counts as ADME, cell-free. Conditions: read-out: Stability. The procedure, abridged:
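Compounds incubated in fresh rat plasma at 37 °C for 30 min. Reported as percent remaining.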

Series [3] in a line: Permeability by PAMPA assay. Type of series: ADME.
The nature of series [4]: Solubility at pH 7.4 by direct UV method. Type of series: physicochemical. The following applies: buffer. The procedure, abridged:
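Direct UV kinetic solubility in aqueous buffer at pH 7.4, in duplicate. Samples held at room temperature for at least 18 h, then filtered to remove precipitate. UV absorbance (250-498 nm) compared with spectra of precipitation-free reference solutions.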

The target in series [5] is T1, Alkaline phosphatase, tissue-nonspecific isozyme (Homo sapiens, UniProt P05186).
T1 sequence (P05186 whole entry): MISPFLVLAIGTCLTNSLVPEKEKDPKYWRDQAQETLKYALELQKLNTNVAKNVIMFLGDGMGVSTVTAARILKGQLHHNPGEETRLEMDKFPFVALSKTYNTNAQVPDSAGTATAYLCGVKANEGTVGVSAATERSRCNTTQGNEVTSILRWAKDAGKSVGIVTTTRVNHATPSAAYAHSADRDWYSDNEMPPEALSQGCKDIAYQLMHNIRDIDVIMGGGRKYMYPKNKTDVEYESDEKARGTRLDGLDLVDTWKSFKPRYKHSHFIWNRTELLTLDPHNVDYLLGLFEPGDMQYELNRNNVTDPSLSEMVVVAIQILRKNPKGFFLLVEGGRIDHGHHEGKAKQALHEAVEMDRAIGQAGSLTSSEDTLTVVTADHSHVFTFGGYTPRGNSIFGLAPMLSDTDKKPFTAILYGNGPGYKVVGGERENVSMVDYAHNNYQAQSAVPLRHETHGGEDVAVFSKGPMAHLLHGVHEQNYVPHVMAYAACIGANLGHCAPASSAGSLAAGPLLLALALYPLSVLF
Put plainly: Inhibition of TNAP transfected in african green monkey COS1 cells by luminescent assay.

For series [6], the target named is Intestinal-type alkaline phosphatase (Homo sapiens, UniProt P09923). Put plainly: Inhibition of IAP by luminescent assay.
Chain of Intestinal-type alkaline phosphatase (P09923 whole entry): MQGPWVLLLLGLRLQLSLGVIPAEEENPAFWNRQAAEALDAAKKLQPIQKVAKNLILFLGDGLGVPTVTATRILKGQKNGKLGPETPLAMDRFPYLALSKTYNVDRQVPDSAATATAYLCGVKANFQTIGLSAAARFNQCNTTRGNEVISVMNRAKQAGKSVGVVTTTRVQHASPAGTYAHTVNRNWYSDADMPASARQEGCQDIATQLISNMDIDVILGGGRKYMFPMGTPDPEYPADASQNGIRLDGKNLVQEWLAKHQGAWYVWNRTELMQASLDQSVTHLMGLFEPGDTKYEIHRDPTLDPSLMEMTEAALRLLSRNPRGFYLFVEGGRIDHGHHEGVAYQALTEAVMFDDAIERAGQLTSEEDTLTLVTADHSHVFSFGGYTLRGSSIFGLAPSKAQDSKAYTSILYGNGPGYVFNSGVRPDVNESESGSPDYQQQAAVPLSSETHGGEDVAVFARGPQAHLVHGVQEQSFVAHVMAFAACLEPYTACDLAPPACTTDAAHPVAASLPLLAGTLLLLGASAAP
Series [7] addresses T2, Ectonucleotide pyrophosphatase/phosphodiesterase family member 1 (Homo sapiens) (UniProt P22413).
T2 sequence (whole entry): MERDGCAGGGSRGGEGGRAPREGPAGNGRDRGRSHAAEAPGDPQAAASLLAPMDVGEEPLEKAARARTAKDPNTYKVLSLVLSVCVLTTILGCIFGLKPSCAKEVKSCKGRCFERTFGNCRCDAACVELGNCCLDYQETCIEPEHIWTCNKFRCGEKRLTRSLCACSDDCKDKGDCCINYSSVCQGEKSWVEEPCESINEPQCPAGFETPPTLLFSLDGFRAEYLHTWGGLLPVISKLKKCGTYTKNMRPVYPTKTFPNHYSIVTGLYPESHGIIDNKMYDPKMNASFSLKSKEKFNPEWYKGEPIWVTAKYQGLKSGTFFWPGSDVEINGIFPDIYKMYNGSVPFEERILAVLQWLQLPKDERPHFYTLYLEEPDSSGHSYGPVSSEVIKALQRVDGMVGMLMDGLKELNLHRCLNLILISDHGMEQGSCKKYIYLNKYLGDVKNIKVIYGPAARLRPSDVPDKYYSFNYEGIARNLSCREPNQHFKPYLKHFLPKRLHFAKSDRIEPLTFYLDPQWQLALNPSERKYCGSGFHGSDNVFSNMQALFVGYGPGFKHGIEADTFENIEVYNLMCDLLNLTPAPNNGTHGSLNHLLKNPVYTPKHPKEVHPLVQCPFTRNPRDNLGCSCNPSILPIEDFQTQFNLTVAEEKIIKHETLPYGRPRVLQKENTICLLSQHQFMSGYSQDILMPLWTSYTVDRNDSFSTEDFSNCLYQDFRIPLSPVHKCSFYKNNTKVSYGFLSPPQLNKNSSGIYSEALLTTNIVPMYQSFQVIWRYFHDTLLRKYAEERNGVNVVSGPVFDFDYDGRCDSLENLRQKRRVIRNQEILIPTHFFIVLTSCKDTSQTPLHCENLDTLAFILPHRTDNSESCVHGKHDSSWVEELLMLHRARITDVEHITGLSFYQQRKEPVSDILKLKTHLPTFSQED
Put plainly: Inhibition of NPP1. Conditions: concentration not given here. In outline: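 NPP1 activity with 5 mM pNP-TMP in 50 mM Tris pH 7.4 or 100 mM Tris pH 8.9 with 2 mM MgCl2 at 37 °C. Reaction started with enzyme and stopped with 1 M NaOH at set times. p-Nitrophenolate read at 410 nm, in triplicate, with no-enzyme controls. Inhibitor tested at 10 μM final.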

In series [8] the target is T3, Phosphoethanolamine/phosphocholine phosphatase (Homo sapiens) (UniProt Q8TCT1).
T3 sequence (whole entry): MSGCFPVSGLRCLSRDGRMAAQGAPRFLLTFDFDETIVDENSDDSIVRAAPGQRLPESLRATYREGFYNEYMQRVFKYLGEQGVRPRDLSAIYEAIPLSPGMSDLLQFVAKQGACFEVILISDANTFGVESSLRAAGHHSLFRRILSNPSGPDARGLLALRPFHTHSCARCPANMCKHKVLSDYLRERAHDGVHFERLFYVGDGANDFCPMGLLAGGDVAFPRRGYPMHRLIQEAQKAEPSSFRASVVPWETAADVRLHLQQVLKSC
Put plainly: Inhibition of PHOSPHO1 assessed as inorganic phosphate release. The following applies: concentration not given here.

Series [9] in a line: Cmax in rat at 4.13 mg/kg, sc. The following applies: in vivo. It counts as ADME, organism-based. Also noted: dose 4.13 mg/kg, route subcutaneous. The procedure, abridged: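 Rats dosed subcutaneously with 400 microliters of a […] solution (4.13 mg/kg) in 50% DMSO in normal saline. Blood drawn and frozen immediately, plasma kept at -20 °C. Compound quantified by LC-MS/MS (electrospray, C18 reverse-phase, water-acetonitrile gradient) against a 7-point calibration curve built from peak areas of serial dilutions.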

Turning to `COc1ccc(C)cc1S(=O)(=O)Nc1cccnc1`, the remaining at 0.5 h in series [1] was 39%; in [2] it was 98%. The same compound came in with a permeability in series [3] of 83%. Besides, the solubility (kinetic) in series [4] worked out at 28.5 µg/mL (≈ 102 µM). Besides, the pIC50 in [5] was 5.73.
The compound `COc1cc(S(=O)(=O)Nc2cccnc2)c(OC)cc1Cl` showed a pIC50 in series [5] of 5.95.
The compound `COc1ccc(OC)c(S(=O)(=O)Nc2cccnc2)c1` showed a pIC50 in series [5] of 5.97.
With `COc1ccc(F)cc1S(=O)(=O)Nc1cccnc1`, in series [5], the pIC50 was 5.89.
In the case of `COc1cc(S(=O)(=O)Nc2cccnc2)c(OC)cc1C`, the pIC50 in series [5] was 5.83.
As to `COc1ccc(OC)c(S(=O)(=O)Nc2cnc3ccccc3c2)c1`, the figures for the remaining at 0.5 h in [1] and in series [2] were 78% and 97%, respectively. Moreover, the permeability in [3] worked out at 58%. In series [4], this compound came in with a solubility (kinetic) of 138 µg/mL (≈ 401 µM). This compound also had a pIC50 in [6] of under 4.00. The inhibition is under 9.5% in series [7] and under 7.4% in [8]. This compound gave a Cmax in series [9] of 1500 ng/mL.
`COc1cc([N+](=O)[O-])ccc1S(=O)(=O)Nc1cccnc1`: the remaining at 0.5 h in [1] worked out at 68%; in series [2], 99%. In [3], this compound showed a permeability of 51%. In series [4], this compound showed a solubility (kinetic) of 1.1 µg/mL (≈ 3.56 µM). For the same compound, in [5], the pIC50 was 5.50.
As to `COc1ccc(OC)c(S(=O)(=O)Nc2ccc3ccccc3c2)c1`, the negative-log IC50 (pIC50) in series [5] was under 5.00.
The compound `COc1cc(S(=O)(=O)Nc2cccnc2)c(OC)cc1Br` had a pIC50 in series [5] of 5.81.
With `COc1cccc(S(=O)(=O)Nc2cnc3ccccc3c2)c1`, the pIC50 in series [5] was under 5.00.
Still for that read-out and setting: as for `CCOc1ccc(C)cc1S(=O)(=O)Nc1cccnc1`, the figure is 5.95.
On the same count and under the same terms, to `CCOc1ccc(Cl)cc1S(=O)(=O)Nc1cccnc1` belongs 6.27; to `COc1cc(C)c(Cl)cc1S(=O)(=O)Nc1cccnc1`, 6.29.
In the case of `COc1ccc(Br)cc1S(=O)(=O)Nc1cnc2ccccc2c1`, the remaining at 0.5 h was found to be 49% in series [1] and 66% in series [2]. Moreover, the permeability in series [3] came out at 54%. The same compound came in with a kinetic solubility in series [4] of 37.9 µg/mL (≈ 96.4 µM).
Consider `COc1cc([N+](=O)[O-])ccc1S(=O)(=O)Nc1cnc2ccccc2c1`, for which the remaining at 0.5 h in series [1] stood at 56%; in series [2] it was 96%. Besides, the permeability in series [3] is reported as 11%. The same compound had a solubility (kinetic) in [4] of 178 µg/mL (≈ 495 µM). In series [5], this compound had a pIC50 of 6.13.
`COc1ccc(OC)c(NS(=O)(=O)c2cnc3ccccc3c2)c1` had a pIC50 in series [5] of under 5.00.
Take `COc1ccc(C)cc1S(=O)(=O)Nc1cnc2ccccc2c1`: the remaining at 0.5 h stood at 48% in [1] and 91% in series [2]. The permeability in series [3] amounted to 7%. The same compound registered a solubility (kinetic) in [4] of 71.6 µg/mL (≈ 218 µM). The same compound showed a pIC50 in series [5] of 6.19.
With `CCOc1cc(C)c(Cl)cc1S(=O)(=O)Nc1cccnc1`, in [5], the pIC50 is 6.16.
`COc1ccc(OC)c(CNc2cnc3ccccc3c2)c1` had a negative-log IC50 (pIC50) in series [5] of under 5.00.
`COc1cc(C)c(C)cc1S(=O)(=O)Nc1cccnc1` had a negative-log IC50 (pIC50) in [5] of 5.77.
On the same count and under the same terms, to `COc1ccc(OC)c(S(=O)(=O)Nc2ccc3ncccc3c2)c1` belongs under 5.00.

The values above are taken from ChEMBL document CHEMBL1154612, “Discovery and validation of a series of aryl sulfonamides as selective inhibitors of tissue-nonspecific alkaline phosphatase (TNAP)” (J Med Chem, 2009).
